Results: ChEMBL document CHEMBL1154945, “Decahydroisoquinoline derivatives as novel non-peptidic, potent and subtype-selective somatostatin sst(3) receptor antagonists” (Bioorg Med Chem Lett, 2010)

Columns and labels:
[1] = target: Somatostatin receptor type 1 (Homo sapiens, UniProt P30872); test: Binding affinity to human SST1 receptor
[2] = target: T1, Somatostatin receptor type 3 (Homo sapiens, UniProt P32745); test: Binding affinity to human SST3 receptor
Homo sapiens [3] = species: Homo sapiens; test: Selectivity for human SST3 over human SST5
[4] = target: Somatostatin receptor type 1 (Rattus norvegicus, UniProt P28646); test: Displacement of [125I]SRIF-14 from rat cortex membrane SST1 receptor
Homo sapiens [5] = species: Homo sapiens; test: Selectivity for human SST3 over human SST4
[6] = target: Somatostatin receptor type 5 (Homo sapiens, UniProt P35346); test: Binding affinity to human SST5 receptor
[7] = target: Somatostatin receptor type 2 (Rattus norvegicus, UniProt P30680); test: Displacement of [125I]SRIF-14 from rat cortex membrane SST2 receptor
[8] = target: Somatostatin receptor type 4 (Homo sapiens, UniProt P31391); test: Binding affinity to human SST4 receptor
[9] = target: Somatostatin receptor type 2 (Homo sapiens, UniProt P30874); test: Binding affinity to human SST2 receptor
Homo sapiens [10] = species: Homo sapiens; test: Selectivity for human SST3 over human SST2
[11] = Ratio of drug level in brain to plasma in rat at 3 mg/kg, po after 1 hr by LC-MS based method; type: ADME, organism-based; parameters: dose 3 mg/kg, route oral; details: brain and plasma
In short: (§1)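 Mice and rats dosed orally at 3 mg/kg with unlabelled drug; plasma and brain sampled 1 h after dosing and analysed by LC–MS (LOQ 0.4 ng/ml plasma, 2 ng/g brain); brain/plasma ratio calculated.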

[12] = target: Somatostatin receptor type 3 (Mus musculus, UniProt P30935); test: Displacement of [125I]SRIF-28 from mouse recombinant SST3 receptor
In short: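 Radioligand binding on recombinant mouse sst3 receptors with 125I-SRIF28 as tracer; pKD reported, n = 3.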

D(2) dopamine receptor = D(2) dopamine receptor (Homo sapiens, UniProt P14416); test: Binding affinity to dopamine D2 receptor
[13] = Oral bioavailability in rat at 3 mg/kg; type: ADME, organism-based; details: in vivo
In short: (§2)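 Unlabelled drug given orally (3 mg/kg) and intravenously (1 mg/kg) to mice and rats; plasma quantified by LC–MS (LOQ 0.4 ng/ml); absolute bioavailability estimated from the two routes.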

[14] = target: T1, Somatostatin receptor type 3; test: Antagonist activity at human recombinant SST3 receptor expressed in CHO cells assessed as inhibition of SRIF14-induced cAMP accumulation; type: functional, cell-based
In short: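 cAMP-based functional assay with human recombinant sst3 receptors expressed in CHO cells; test agent's antagonism of SRIF-14 response measured, pKB derived; n = 6.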

[15] = target: T2, 5-hydroxytryptamine receptor 2C (Homo sapiens, UniProt P28335); test: Binding affinity to 5HT2C receptor
T2 sequence (P28335 whole entry): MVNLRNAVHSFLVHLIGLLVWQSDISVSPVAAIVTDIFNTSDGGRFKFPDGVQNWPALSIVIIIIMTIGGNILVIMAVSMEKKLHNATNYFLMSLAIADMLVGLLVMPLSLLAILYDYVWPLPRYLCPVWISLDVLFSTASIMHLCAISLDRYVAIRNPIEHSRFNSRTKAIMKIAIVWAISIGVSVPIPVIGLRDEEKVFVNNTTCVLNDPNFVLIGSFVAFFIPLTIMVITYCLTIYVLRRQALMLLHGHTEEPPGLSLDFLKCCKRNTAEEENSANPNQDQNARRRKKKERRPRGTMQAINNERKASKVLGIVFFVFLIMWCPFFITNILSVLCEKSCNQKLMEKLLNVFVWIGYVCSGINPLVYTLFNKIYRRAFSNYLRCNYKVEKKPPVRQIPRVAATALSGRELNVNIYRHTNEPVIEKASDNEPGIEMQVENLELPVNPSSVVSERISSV

[16] = target: T3, Alpha-1A adrenergic receptor (Homo sapiens, UniProt P35348); test: Binding affinity to Alpha-1A adrenergic receptor
T3 sequence (P35348 whole entry): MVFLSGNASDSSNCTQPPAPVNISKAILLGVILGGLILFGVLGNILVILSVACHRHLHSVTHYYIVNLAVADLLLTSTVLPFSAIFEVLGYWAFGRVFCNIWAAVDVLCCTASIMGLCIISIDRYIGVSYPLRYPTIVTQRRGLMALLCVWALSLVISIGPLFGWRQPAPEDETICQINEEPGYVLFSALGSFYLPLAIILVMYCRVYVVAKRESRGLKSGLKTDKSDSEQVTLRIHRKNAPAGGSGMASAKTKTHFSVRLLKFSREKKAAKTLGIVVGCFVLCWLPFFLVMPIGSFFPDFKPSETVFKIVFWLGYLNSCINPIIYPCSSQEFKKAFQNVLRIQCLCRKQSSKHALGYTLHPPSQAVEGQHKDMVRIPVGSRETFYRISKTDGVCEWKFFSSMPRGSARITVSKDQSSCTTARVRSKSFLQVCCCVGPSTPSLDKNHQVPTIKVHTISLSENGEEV

[17] = Apparent terminal half life in rat plasma at 1 mg/kg, iv; type: ADME, organism-based; parameters: dose 1 mg/kg, route intravenous
In short: (§3)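 Unlabelled drug dosed intravenously at 1 mg/kg to mice and rats; plasma analysed by LC–MS (LOQ 0.4 ng/ml); apparent terminal half-life computed from plasma levels.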

Cytochrome P450 2D6 = Cytochrome P450 2D6 (Homo sapiens, UniProt P10635); test: Inhibition of CYP2D6; type: ADME
In short: (§4)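 Inhibition of the five principal human cytochrome P450 isoenzymes screened by a microplate-based, direct fluorometric assay.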

[18] = Oral bioavailability in mouse at 3 mg/kg; type: ADME, organism-based; details: in vivo; in short: as §2
Homo sapiens [19] = species: Homo sapiens; test: Selectivity for human SST3 over human SST1
[20] = Ratio of drug level in brain to plasma in mouse at 3 mg/kg, po after 1 hr by LC-MS based method; type: ADME, organism-based; parameters: dose 3 mg/kg, route oral; details: brain and plasma; in short: as §1
V79 = test: Genotoxicity against chinese hamster V79 cells by micronucleus test; type: toxicity, cell-based, Cricetulus griseus
[21] = Inhibition of CYP450; type: ADME; in short: as §4
[22] = Apparent terminal half life in mouse plasma at 1 mg/kg, iv; type: ADME, organism-based; parameters: dose 1 mg/kg, route intravenous; in short: as §3

T1 sequence (P32745 whole entry): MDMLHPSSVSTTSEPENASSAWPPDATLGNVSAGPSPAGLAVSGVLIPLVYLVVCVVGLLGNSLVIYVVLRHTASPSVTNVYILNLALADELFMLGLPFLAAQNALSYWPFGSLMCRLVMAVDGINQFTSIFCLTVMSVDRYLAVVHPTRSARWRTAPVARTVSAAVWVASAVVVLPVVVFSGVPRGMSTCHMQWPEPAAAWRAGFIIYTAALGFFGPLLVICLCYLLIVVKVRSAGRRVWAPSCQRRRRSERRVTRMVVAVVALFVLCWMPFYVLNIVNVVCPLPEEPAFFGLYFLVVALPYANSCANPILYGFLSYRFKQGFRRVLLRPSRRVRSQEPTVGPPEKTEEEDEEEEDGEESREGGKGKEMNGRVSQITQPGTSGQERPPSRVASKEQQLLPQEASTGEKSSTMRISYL
Somatostatin receptor type 1 (Homo sapiens, UniProt P30872), sequence (P30872 whole entry): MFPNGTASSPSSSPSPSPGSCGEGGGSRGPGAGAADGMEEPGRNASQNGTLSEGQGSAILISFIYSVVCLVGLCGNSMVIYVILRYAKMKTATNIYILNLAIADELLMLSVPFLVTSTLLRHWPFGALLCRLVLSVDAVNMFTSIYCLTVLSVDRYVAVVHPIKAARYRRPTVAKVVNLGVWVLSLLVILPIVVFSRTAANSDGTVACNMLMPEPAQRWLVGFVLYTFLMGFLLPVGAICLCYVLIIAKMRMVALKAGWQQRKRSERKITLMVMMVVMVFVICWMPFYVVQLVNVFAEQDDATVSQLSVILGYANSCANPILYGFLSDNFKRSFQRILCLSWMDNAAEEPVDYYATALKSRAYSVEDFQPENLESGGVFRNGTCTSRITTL
Somatostatin receptor type 2 (Rattus norvegicus, UniProt P30680), sequence (P30680 whole entry): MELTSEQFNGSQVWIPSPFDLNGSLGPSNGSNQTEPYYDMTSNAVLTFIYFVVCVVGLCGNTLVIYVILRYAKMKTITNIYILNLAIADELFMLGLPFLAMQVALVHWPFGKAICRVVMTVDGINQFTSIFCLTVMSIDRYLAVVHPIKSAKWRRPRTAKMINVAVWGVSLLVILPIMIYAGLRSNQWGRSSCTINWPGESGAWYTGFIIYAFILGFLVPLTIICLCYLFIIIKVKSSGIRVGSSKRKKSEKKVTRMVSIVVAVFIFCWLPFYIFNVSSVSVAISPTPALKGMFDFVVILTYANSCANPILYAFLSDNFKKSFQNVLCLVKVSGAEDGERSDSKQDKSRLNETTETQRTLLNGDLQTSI
Somatostatin receptor type 4, sequence (P31391 whole entry): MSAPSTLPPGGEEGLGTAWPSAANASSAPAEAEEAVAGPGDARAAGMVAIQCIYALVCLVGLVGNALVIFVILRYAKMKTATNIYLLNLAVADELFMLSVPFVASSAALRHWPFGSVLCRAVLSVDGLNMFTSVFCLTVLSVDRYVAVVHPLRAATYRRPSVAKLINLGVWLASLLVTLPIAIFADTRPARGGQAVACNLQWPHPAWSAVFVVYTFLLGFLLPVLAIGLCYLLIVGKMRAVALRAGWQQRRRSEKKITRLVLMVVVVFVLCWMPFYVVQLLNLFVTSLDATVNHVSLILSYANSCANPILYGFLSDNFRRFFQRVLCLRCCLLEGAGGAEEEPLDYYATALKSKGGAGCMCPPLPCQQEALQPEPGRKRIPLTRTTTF
Somatostatin receptor type 1 (Rattus norvegicus, UniProt P28646), sequence (P28646 whole entry): as the sequence (P30872 whole entry) above, with S8P, S11T, P16S, S20G, G25V, G26C, A32S, A45S, T385A, T389S counted along it
Somatostatin receptor type 5, sequence (P35346 whole entry): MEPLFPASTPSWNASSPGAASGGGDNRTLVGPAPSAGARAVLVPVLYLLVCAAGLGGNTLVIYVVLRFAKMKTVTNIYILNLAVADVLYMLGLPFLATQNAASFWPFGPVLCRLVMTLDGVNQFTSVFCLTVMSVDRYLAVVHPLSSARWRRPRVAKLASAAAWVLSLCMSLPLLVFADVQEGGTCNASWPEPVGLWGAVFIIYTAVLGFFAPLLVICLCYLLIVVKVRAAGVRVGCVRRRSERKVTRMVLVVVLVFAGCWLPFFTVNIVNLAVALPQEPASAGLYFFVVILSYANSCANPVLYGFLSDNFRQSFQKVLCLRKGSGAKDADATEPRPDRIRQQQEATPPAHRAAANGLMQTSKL
Somatostatin receptor type 2 (Homo sapiens, UniProt P30874), sequence (P30874 whole entry): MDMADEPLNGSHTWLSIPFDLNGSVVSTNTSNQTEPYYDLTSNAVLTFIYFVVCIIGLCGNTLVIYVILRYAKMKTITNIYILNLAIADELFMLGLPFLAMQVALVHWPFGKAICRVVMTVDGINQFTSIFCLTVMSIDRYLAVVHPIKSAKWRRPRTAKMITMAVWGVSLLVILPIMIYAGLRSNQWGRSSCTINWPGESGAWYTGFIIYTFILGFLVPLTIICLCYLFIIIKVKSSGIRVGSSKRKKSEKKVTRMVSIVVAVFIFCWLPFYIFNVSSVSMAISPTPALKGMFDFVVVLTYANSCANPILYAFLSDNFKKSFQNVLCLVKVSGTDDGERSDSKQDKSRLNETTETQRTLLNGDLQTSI
Cytochrome P450 2D6, sequence (P10635 whole entry): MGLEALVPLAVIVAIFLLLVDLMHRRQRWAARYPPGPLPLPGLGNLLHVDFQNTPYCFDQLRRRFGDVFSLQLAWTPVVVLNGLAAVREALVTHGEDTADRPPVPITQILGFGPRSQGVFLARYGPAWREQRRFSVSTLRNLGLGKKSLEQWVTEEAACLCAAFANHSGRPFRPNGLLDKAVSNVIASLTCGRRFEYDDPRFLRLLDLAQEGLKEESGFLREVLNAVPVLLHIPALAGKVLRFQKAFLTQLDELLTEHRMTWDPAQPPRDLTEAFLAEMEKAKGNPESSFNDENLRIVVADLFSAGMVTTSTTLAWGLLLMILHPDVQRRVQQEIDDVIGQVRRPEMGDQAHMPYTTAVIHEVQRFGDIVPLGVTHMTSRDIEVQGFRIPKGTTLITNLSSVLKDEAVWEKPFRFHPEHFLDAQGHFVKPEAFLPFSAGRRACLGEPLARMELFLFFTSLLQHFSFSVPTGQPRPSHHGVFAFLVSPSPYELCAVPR
Somatostatin receptor type 3 (Mus musculus, UniProt P30935), sequence (P30935 whole entry): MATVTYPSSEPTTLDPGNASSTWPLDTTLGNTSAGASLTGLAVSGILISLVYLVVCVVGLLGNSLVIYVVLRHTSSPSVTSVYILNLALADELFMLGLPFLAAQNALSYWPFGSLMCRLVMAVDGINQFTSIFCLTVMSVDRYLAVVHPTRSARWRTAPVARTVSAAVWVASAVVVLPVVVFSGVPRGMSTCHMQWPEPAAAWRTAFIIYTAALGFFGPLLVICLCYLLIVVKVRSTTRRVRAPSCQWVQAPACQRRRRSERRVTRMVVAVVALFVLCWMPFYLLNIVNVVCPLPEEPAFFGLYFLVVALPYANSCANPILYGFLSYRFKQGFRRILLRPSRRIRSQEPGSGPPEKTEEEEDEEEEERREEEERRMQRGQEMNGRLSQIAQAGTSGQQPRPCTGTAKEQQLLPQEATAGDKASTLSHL
D(2) dopamine receptor, sequence (P14416 whole entry): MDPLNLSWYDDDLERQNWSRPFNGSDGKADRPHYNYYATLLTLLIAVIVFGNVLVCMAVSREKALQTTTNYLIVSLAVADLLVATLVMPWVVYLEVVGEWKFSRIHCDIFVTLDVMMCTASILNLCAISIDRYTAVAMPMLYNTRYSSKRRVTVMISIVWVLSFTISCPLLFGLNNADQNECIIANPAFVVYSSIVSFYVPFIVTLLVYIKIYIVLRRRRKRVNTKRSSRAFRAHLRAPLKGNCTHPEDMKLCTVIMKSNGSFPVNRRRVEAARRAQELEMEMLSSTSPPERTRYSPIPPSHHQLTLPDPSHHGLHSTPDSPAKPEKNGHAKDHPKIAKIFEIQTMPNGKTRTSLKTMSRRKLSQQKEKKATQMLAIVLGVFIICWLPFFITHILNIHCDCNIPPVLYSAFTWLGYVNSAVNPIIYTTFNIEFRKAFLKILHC

Row | Compound | Kd [1] | Kd [2] | Ratio (Homo sapiens [3]) | Kd [4] | Ratio (Homo sapiens [5]) | Kd [6] | Kd [7] | Kd [8] | Kd [9] | Ratio (Homo sapiens [10]) | pKb [14] | other results
1 | Cc1nc2cc(C[C@H](C)CN3C[C@@H]4CCCC[C@@H]4[C@H](C(=O)N4CCN(c5ccc(F)c(F)c5)CC4)C3)ccc2o1 | 1.38 µM | 0.00339 µM | > 150 | 0.457 µM | 120 | 1.1 µM | 0.229 µM | 0.417 µM | 5.5 µM | > 150 | – | –
2 | COc1ccc(C[C@H](C)CN2C[C@@H]3CCCC[C@@H]3[C@H](C(=O)N3CCN(c4ccc(F)c(F)c4)CC3)C2)cn1.O=C(O)/C=C/C(=O)O | 2.04 µM | 0.00708 µM | > 150 | 0.589 µM | 21 | 1.12 µM | 0.115 µM | 0.148 µM | 4.57 µM | > 150 | 7.88 | Kp at 1 h [11]: 0.4; Kd [12]: 0.0049 µM; Kd (D(2) dopamine receptor): 0.741 µM; bioavailability [13]: 21%; Kd [15]: 0.427 µM; Kd [16]: 0.692 µM; half-life [17]: 5.6 h; IC50 (Cytochrome P450 2D6): 6.5 µM; bioavailability [18]: 15%; Ratio (Homo sapiens [19]): > 100; Kp at 1 h [20]: 2.4; Activity (V79): Non-toxic; IC50 [21]: > 10 µM; half-life [22]: 1.5 h
3 | C[C@@H](Cc1ccc2nsnc2c1)CN1C[C@@H]2CCCC[C@@H]2[C@H](C(=O)N2CCN(c3ccc(F)c(F)c3)CC2)C1 | 1.55 µM | 0.00776 µM | > 150 | 1.17 µM | 130 | 1.66 µM | 0.151 µM | 1.02 µM | 3.55 µM | > 150 | – | –
4 | COc1ccc(C[C@@H](C)CN2C[C@H]3CCCC[C@H]3[C@@H](C(=O)N3CCN(c4ccc(F)c(F)c4)CC3)C2)cn1 | 0.724 µM | 3.63 µM | – | 0.813 µM | – | 91.2 µM | 20.9 µM | 6.17 µM | 38 µM | – | 5.1 | –
